We go through 13 compounds from ChEMBL document CHEMBL3414544, “PAINS in the assay: chemical mechanisms of assay interference and promiscuous enzymatic inhibition observed during a sulfhydryl-scavenging HTS” (J Med Chem, 2015).

Data set [1] concerns the target Histone acetyltransferase GCN5 (Saccharomyces cerevisiae S288c) (UniProt Q03330). The experiment in a line: Inhibition of yeast histone acetyltransferase Gcn5-Ada2-Ada3 complex using tetramer and [3H]-acetyl-CoA assessed as acetate incorporation […] by liquid scintillation counting in presence of 1 mM DTT.
Data set [2] deals with T1, Histone acetyltransferase p300 (Homo sapiens, UniProt Q09472). The data set can be described thus: Inhibition of recombinant histone acetyltransferase p300 (unknown origin) using dH3-H4 tetramer and [3H]-acetyl-CoA assessed as acetate incorporation […] by liquid scintillation counting.
Data set [3] concerns the target T1, Histone acetyltransferase p300. The data set can be described thus: Inhibition of recombinant histone acetyltransferase p300 (unknown origin) using dH3-H4 tetramer and [3H]-acetyl-CoA assessed as acetate incorporation after 5 mins by liquid scintillation counting in presence of 1 mM DTT.
Data set [4] addresses T2, Histone acetyltransferase RTT109 (Saccharomyces cerevisiae (strain ATCC 204508 / S288c) (Baker's yeast)) (UniProt Q07794).
T2 sequence (whole entry): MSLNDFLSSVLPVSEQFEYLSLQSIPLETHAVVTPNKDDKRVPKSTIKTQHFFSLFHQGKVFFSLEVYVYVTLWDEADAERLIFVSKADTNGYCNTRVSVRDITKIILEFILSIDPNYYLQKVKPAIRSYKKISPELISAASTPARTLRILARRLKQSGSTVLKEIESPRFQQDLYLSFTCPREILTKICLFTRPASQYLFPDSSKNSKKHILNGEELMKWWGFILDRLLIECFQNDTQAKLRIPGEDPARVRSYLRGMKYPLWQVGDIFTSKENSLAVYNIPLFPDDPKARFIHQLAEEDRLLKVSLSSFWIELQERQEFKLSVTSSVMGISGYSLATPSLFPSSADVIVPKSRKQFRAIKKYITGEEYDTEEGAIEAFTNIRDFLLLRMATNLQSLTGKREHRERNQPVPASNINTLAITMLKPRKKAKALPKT
The experiment in a line: Inhibition of Vps75-stimulated recombinant Saccharomyces cerevisiae histone acetyltransferase Rtt109 using [3H]-acetyl-CoA assessed as acetate incorporation […] by liquid scintillation counting in presence of 1 mM DTT.

Data set [5] deals with Histone acetyltransferase GCN5 (Saccharomyces cerevisiae S288c, UniProt Q03330). The experiment in a line: Inhibition of yeast histone acetyltransferase Gcn5-Ada2-Ada3 complex using tetramer and [3H]-acetyl-CoA assessed as acetate incorporation after 30 mins by liquid scintillation counting.
Data set [6] in a line: Fluorescence quenching in HTS buffer with 20 uM 7-diethylamino-3-(4'-maleimidyl-phenyl)-4-methylcoumarin assessed as fluorescence signal reduction at 10 uM after 10 mins. The format is physicochemical.
Data set [7] is described as follows: Fluorescence quenching in HTS buffer assessed as fluorescence signal reduction at 10 uM after 10 mins. The format is physicochemical.
Data set [8] can be described thus: Fluorescence quenching in HTS buffer with […] CoA assessed as fluorescence signal reduction at 10 uM after 10 mins. The format is physicochemical.
The target in data set [9] is T2, Histone acetyltransferase RTT109 (Saccharomyces cerevisiae (strain ATCC 204508 / S288c) (Baker's yeast)). The data set can be described thus: Inhibition of Vps75-stimulated recombinant Saccharomyces cerevisiae histone acetyltransferase Rtt109 assessed as H3K56 acetylated product at […] after 45 mins by Slot bolt inhibiton assay.
A short description of data set [10]: Fluorescence quenching assessed as fluorescence signal reduction at 10 uM after 10 mins. The format is physicochemical. In a few lines:
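CPM (20 μM final) and CoA (5 μM final) reacted to completion in assay buffer (stable plateau, usually ~5 min); adduct solution added to wells preplated with compound; shaken 5 min, equilibrated 5 min at room temperature; fluorescence intensity read as percent signal reduction versus DMSO controls. Flagged as quencher at >20% signal reduction at 10 μM final compound.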

The target in data set [11] is T2, Histone acetyltransferase RTT109 (Saccharomyces cerevisiae (strain ATCC 204508 / S288c) (Baker's yeast)). The data set can be described thus: Inhibition of Vps75-stimulated recombinant Saccharomyces cerevisiae histone acetyltransferase Rtt109 assessed as H3K27 acetylated product at […] after 45 mins by Slot bolt inhibiton assay.
Data set [12] addresses T3, Histone acetyltransferase RTT109 (Saccharomyces cerevisiae (strain ATCC 204508 / S288c) (Baker's yeast), UniProt Q07794).
T3 sequence (Q07794 whole entry): T2 sequence (whole entry)
The data set can be described thus: Inhibition of Vps75-stimulated recombinant Saccharomyces cerevisiae histone acetyltransferase Rtt109 using Asf1-dH3-H4 as substrate assessed as coenzyme A production after 45 mins by CPM based HTS assay. A digest of the protocol:
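Recombinant Rtt109–Vps75 at 50 nM, with Asf1–dH3–H4 as substrate and acetyl-CoA as acetyl donor. Buffer contained freshly prepared 0.01% Triton X-100. The CoA product was detected by fluorescence of its CPM adduct. Plates had Z′ ≥0.5. IC50 came from a four-parameter variable-slope fit.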

Data set [13] deals with T3, Histone acetyltransferase RTT109. The data set can be described thus: Inhibition of Vps75-stimulated recombinant Saccharomyces cerevisiae histone acetyltransferase Rtt109 using [3H]-acetyl-CoA assessed as acetate incorporation after 30 mins by liquid scintillation counting.

Each structure is given as a SMILES string. The source made the active and inactive calls. Unless noted, the calls are words filed in the database; no cut-off is given here.

T1 sequence (Q09472 whole entry): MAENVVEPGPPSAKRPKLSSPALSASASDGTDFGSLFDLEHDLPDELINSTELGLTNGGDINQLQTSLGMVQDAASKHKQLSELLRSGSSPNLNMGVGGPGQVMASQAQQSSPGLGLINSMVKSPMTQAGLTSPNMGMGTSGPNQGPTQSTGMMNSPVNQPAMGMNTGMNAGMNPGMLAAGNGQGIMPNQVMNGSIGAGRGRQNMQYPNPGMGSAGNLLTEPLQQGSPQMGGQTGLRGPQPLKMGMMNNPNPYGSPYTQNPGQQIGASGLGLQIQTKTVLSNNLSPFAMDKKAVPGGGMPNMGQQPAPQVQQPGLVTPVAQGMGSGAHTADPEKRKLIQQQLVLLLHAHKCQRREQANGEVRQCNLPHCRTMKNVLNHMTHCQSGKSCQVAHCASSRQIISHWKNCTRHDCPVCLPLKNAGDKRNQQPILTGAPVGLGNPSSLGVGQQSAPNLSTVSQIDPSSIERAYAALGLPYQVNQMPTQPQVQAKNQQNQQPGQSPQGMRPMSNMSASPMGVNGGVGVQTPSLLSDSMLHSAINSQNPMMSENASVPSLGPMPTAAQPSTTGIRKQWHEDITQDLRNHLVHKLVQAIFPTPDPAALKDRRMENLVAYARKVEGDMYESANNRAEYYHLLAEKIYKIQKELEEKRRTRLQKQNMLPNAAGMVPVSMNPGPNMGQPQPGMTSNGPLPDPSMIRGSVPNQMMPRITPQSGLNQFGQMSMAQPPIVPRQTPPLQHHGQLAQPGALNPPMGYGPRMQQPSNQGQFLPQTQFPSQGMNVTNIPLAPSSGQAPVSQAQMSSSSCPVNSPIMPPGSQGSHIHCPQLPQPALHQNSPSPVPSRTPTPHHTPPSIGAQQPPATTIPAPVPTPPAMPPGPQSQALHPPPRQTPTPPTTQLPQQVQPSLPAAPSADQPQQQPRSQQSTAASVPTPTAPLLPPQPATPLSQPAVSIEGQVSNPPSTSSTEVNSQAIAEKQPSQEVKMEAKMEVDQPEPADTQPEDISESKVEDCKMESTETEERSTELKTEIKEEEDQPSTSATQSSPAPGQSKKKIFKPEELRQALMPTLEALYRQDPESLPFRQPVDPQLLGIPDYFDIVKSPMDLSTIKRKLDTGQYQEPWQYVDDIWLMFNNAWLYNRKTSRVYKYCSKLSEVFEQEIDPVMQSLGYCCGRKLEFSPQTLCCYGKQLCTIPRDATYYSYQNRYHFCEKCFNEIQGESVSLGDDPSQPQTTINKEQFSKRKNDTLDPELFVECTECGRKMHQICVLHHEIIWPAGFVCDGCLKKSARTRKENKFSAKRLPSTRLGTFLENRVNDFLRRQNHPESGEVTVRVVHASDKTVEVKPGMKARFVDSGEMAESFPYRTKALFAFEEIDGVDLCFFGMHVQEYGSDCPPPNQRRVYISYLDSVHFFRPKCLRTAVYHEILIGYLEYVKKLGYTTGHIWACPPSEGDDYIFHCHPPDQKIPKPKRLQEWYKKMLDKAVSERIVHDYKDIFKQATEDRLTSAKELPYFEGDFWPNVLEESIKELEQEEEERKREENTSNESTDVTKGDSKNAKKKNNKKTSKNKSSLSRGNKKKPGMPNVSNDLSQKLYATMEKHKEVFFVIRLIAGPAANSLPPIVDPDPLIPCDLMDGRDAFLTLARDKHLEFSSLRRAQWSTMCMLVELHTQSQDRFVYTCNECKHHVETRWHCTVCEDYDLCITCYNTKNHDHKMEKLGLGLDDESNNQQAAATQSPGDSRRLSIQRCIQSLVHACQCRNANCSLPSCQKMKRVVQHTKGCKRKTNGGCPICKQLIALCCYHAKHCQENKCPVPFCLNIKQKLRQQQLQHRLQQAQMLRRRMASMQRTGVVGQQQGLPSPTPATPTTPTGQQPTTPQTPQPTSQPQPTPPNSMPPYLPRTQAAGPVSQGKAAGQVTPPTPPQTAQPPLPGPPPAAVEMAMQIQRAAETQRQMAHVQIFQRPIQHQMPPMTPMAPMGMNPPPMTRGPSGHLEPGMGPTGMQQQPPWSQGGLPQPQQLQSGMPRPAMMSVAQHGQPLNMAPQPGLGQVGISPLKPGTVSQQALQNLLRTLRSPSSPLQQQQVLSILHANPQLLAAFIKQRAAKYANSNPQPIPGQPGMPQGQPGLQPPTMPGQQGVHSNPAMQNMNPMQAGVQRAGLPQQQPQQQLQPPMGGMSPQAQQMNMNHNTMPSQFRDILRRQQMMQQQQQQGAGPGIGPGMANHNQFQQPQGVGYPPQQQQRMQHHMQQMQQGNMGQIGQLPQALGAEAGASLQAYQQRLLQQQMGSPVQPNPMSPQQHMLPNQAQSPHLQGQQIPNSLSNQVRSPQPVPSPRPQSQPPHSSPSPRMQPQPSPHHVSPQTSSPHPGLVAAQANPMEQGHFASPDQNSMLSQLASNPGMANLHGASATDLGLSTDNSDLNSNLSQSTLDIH
Histone acetyltransferase GCN5 (Saccharomyces cerevisiae S288c), sequence (Q03330 whole entry): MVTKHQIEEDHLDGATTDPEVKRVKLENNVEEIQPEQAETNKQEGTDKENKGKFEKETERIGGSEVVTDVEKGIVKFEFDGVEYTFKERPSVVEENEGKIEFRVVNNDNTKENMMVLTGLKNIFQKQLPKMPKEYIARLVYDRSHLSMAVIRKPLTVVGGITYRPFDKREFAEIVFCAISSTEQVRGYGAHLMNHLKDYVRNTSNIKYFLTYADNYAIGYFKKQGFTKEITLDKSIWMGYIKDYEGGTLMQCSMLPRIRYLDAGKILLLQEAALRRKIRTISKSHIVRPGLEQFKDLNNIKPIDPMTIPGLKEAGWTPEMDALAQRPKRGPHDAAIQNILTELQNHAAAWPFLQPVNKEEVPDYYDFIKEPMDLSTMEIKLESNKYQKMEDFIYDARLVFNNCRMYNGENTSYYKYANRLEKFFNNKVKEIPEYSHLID
Histone acetyltransferase GCN5, sequence (Q03330 whole entry): as above

With `C=C(C)[C@@H](CC=C(C)C)C[C@@]12C[C@@H](CC=C(C)C)C(C)(C)[C@@](CC=C(C)C)(C(=O)C(C(=O)c3ccc(O)c(O)c3)=C1O)C2=O` [GARCINOL], the outcome in data set [1], in data set [3] and in data set [4] was inactive. The values for the IC50 in [2] (read-out: IC50) and in [5] (read-out: IC50) were 1700 nM and 2600 nM, respectively.

On to `Cc1ccc(-c2nc(N)s[n+]2-c2ccccc2)cc1.[Br-]`, for which the result in [1], in data set [3], in data set [4], in data set [9] and in data set [11] was Active. Further, the results for the IC50 in data set [2] (read-out: IC50) and in data set [5] (read-out: IC50) were 1800 nM and 5300 nM, respectively. The Activity result in data set [6], in [7], in data set [8] and in data set [10] was “Not Active” throughout.

In the case of `Cc1ccc(N2C(=O)CC(Sc3nncn3-c3ccccc3)C2=O)cc1` (stereo not given), the IC50 (as a rule, the concentration that inhibits the measured activity by half) is 11000 nM in data set [12] (read-out: IC50), 8600 nM in data set [13] (read-out: IC50), 9800 nM in data set [2] (read-out: IC50) and 27000 nM in data set [5] (read-out: IC50). Also, the result in [1], in [3], in [4], in data set [9] and in data set [11] was Active. Moreover, the Activity entry in data set [6], in [7], in data set [8] and in data set [10] was “Not Active” each time.

For `O=S(=O)(Nc1cc(Sc2nc[nH]n2)c(O)c2ccccc12)c1ccc(Br)cc1`, the result in [1], in data set [3], in data set [4], in data set [9] and in data set [11] was Active. The IC50 stood at 1100 nM in data set [2] (read-out: IC50) and 5200 nM in data set [5] (read-out: IC50). Also, the Activity result in data set [6], in data set [7], in data set [8] and in [10] was “Not Active” each time.

`O=S1(=O)C=C(Sc2nnc(-c3ccccc3)o2)c2ccccc21`: the outcome in data set [1], in data set [3], in data set [4], in data set [9] and in [11] was Active. Moreover, the IC50 in data set [2] (read-out: IC50) and in [5] (read-out: IC50) was 11000 nM in each case. For the same compound, the Activity entry in [6], in [7], in data set [8] and in [10] was “Not Active” in each case.

In the case of `O=S1(=O)C=C(Sc2nnnn2-c2ccccc2)c2ccccc21`, the result in [1], in data set [3], in data set [4], in [9] and in data set [11] was Active. The Activity entry in data set [6], in data set [7], in data set [8] and in data set [10] was “Not Active” in each case. The IC50 in [5] (read-out: IC50) turned out to be 20000 nM.

`O=[N+]([O-])c1c(Sc2nnnn2-c2ccccc2)cc(Cl)c2nonc12`: the IC50 in data set [12] (read-out: IC50) stood at 2300 nM; in [13] (read-out: IC50), 770 nM; in data set [2] (read-out: IC50), 1100 nM; in [5] (read-out: IC50) it was 1600 nM. Besides, the outcome in [1], in data set [3], in [4], in data set [9] and in data set [11] was Active. The Activity result in data set [6], in data set [7], in [8] and in [10] was “Not Active” throughout.

As for `COc1ccc(-c2nnc(SC3CC(=O)N(c4ccc(Cl)cc4)C3=O)[nH]2)cc1` (stereo not given), the outcome in data set [1], in [3], in data set [4], in data set [9] and in data set [11] was Active. For the same compound, the figures for the IC50 in data set [2] (read-out: IC50) and in data set [5] (read-out: IC50) were 2800 nM and 6700 nM, respectively. The Activity entry in [6], in data set [7], in data set [8] and in data set [10] was “Not Active” each time.

Consider `O=C(O)CSc1cc(NS(=O)(=O)c2ccc(Br)cc2)c2ccccc2c1O`, for which the IC50 entry in [12] was “Not Active”; in [13] (read-out: IC50) it was 130 nM; in data set [2] (read-out: IC50), 330 nM; in data set [5] (read-out: IC50) it was 1200 nM. The result in data set [1] and in data set [3] was Active. The Activity entry in [6] is listed as “Active”; in data set [7], “Not Active”; in [8], “Not Active”; in data set [10] it was “Not Active”.

Take `CNc1nc(-c2ccccc2)[n+](-c2ccc(C)cc2)s1.[Br-]`: the result in data set [1], in data set [3], in data set [4], in data set [9] and in data set [11] was Active. Besides, the IC50 stood at 2000 nM in data set [2] (read-out: IC50) and 8100 nM in [5] (read-out: IC50). Moreover, the Activity result in data set [6], in data set [7], in data set [8] and in data set [10] was “Not Active” each time.

For the compound `OC(Cn1cncn1)(Cn1cncn1)c1ccc(F)cc1F` [FLUCONAZOLE], the IC50 result in data set [12], in data set [13], in data set [2] and in data set [5] was “Not Active” each time. For the same compound, the result in [1], in data set [3] and in [4] was inactive.

With `O=S1(=O)C=C(Sc2nnc(-c3ccncc3)o2)c2ccccc21`, the result in data set [1], in data set [3], in data set [4], in data set [9] and in data set [11] was Active. In addition, the IC50 came out at 6200 nM in data set [2] (read-out: IC50) and 3700 nM in [5] (read-out: IC50). The Activity entry in data set [6], in data set [7], in data set [8] and in data set [10] was “Not Active” throughout.

As for `CCN(CC)c1ccc2c(C)c(-c3ccc(N4C(=O)C=CC4=O)cc3)c(=O)oc2c1`, the outcome in data set [1], in data set [3] and in data set [4] was Active. Besides, the IC50 in data set [13] (read-out: IC50) stood at 260 nM; in data set [2] (read-out: IC50) it was 260 nM; in data set [5] (read-out: IC50) it was 1100 nM.
